According to ChEMBL document CHEMBL3425411, “Synthesis of β-Carboline-Based N-Heterocyclic Carbenes and Their Antiproliferative and Antimetastatic Activities against Human Breast Cancer Cells” (J Med Chem, 2015):
Active and inactive are the calls of the source. The rule behind the calls is not given here.

What was measured:
MDA-MB-231 [1] = assay: Induction of apoptosis in human MDA-MB-231 cells assessed as late apoptotic cells at 2.5 uM after 24 hrs by annexin V-propidium iodide/Alexa Fluor 488 staining-based flow cytometric analysis (reference value: 2.08 to 3.78%); assay type: functional
How it was run: (§1)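 MDA-MB-231 cells, about 2 × 10⁵ per well, seeded in triplicate and treated for 24 h in RPMI-1640 with 10% FBS. Stained with Alexa Fluor 488 annexin V and propidium iodide, then read by flow cytometry. AV+/PI+ events were counted as late apoptotic and reported as percentage of cells relative to control. Three independent experiments, mean ± SEM.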

MDA-MB-231 [2] = assay: Induction of apoptosis in human MDA-MB-231 cells assessed as late apoptotic cells at 7.5 uM after 24 hrs by annexin V-propidium iodide/Alexa Fluor 488 staining-based flow cytometric analysis (reference value: 2.08 to 3.78%); assay type: functional; how it was run: as §1
MDA-MB-231 [3] = assay: Cell cycle arrest in human MDA-MB-231 cells assessed as accumulation at G0/G1 phase at 5 uM after 24 hrs by propidium iodide staining-based flow cytometric analysis (reference value: 44.3 to 47.1%); assay type: functional
MDA-MB-231 [4] = assay: Induction of apoptosis in human MDA-MB-231 cells assessed as early apoptotic cells at 5 uM after 24 hrs by annexin V-propidium iodide/Alexa Fluor 488 staining-based flow cytometric analysis (reference value: 4.05 to 4.68%); assay type: functional
MDA-MB-231 [5] = assay: Cell cycle arrest in human MDA-MB-231 cells assessed as accumulation at S phase at 2.5 uM after 24 hrs by propidium iodide staining-based flow cytometric analysis (reference value: 32.5 to 34.7%); assay type: functional
MDA-MB-231 [6] = assay: Cell cycle arrest in human MDA-MB-231 cells assessed as accumulation at G0/G1 phase at 7.5 uM after 24 hrs by propidium iodide staining-based flow cytometric analysis (reference value: 44.3 to 47.1%); assay type: functional
MDA-MB-231 [7] = assay: Induction of apoptosis in human MDA-MB-231 cells assessed as late apoptotic cells at 10 uM after 24 hrs by annexin V-propidium iodide/Alexa Fluor 488 staining-based flow cytometric analysis (reference value: 2.08 to 3.78%); assay type: functional; how it was run: as §1
MDA-MB-231 [8] = assay: Induction of apoptosis in human MDA-MB-231 cells assessed as depolarization of mitochondrial membrane potential after 24 hrs by JC-1 staining-based flow cytometric analysis; assay type: functional, cell-based
How it was run: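 Cells were seeded in 60 mm dishes, grown 24 h, then treated with compound for 24 h. Cells were stained with JC-1 and analysed by flow cytometry. Depolarization was read as green-only cells and as a fall in red/green fluorescence ratio, normalized to control. Three independent experiments, mean ± SEM.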

4T1 = assay: Antitumor activity against mouse 4T1 cells allografted in Balb/c mouse assessed as tumor growth inhibition at 10 mg/kg, po administered every alternative day for 5 weeks measured twice a week during compound dosing relative to control; assay type: functional
How it was run: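 4T1 cells (7 × 10⁵) were injected into the second right mammary fat pad of 8-week-old female Balb/c mice, with a booster of about 5 × 10⁵ cells 4 days later. One week after the booster, dosing began at 10 mg/kg by oral gavage on alternate days for 5 weeks (n = 6). Controls received vehicle. Tumor size and body weight were measured twice weekly.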

MDA-MB-231 [9] = assay: Induction of apoptosis in human MDA-MB-231 cells after 24 hrs by annexin V-propidium iodide/Alexa Fluor 488 staining-based flow cytometric analysis; assay type: functional, cell-based
MDA-MB-231 [10] = assay: Cell cycle arrest in human MDA-MB-231 cells assessed as accumulation at S phase at 7.5 uM after 24 hrs by propidium iodide staining-based flow cytometric analysis (reference value: 32.5 to 34.7%); assay type: functional
MDA-MB-231 [11] = assay: Cytotoxicity against human MDA-MB-231 cells assessed as growth inhibition after 24 to 72 hrs by MTT assay; assay type: functional, cell-based
How it was run: (§2)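 About 5000 cells/well were grown 24 h in RPMI-1640 with 10% FBS, then given fresh medium with compound at various concentrations (from 10 mM DMSO stocks) for 24, 48 and 72 h. MTT (5 mg/mL stock) was added for 2 h and formazan dissolved in DMSO. Absorbance was read at 595 nm and expressed as percent proliferation versus DMSO control.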

MDA-MB-231 [12] = assay: Cell cycle arrest in human MDA-MB-231 cells assessed as accumulation at G2/M phase at 5 uM after 24 hrs by propidium iodide staining-based flow cytometric analysis (reference value: 18.2 to 23.1%); assay type: functional
MDA-MB-231 [13] = assay: Cell cycle arrest in human MDA-MB-231 cells assessed as accumulation at S phase at 5 uM after 24 hrs by propidium iodide staining-based flow cytometric analysis (reference value: 32.5 to 34.7%); assay type: functional
MCF7 = assay: Cytotoxicity against human MCF7 cells assessed as growth inhibition after 24 to 72 hrs by MTT assay; assay type: functional, cell-based; how it was run: as §2
MDA-MB-231 [14] = assay: Antimigratory activity against human MDA-MB-231 cells at >= 2.5 uM after 48 hrs by transwell assay
MDA-MB-231 [15] = assay: Cell cycle arrest in human MDA-MB-231 cells assessed as accumulation at G2/M phase after 24 hrs by propidium iodide staining-based flow cytometric analysis; assay type: functional
MDA-MB-231 [16] = assay: Cell cycle arrest in human MDA-MB-231 cells assessed as accumulation at G2/M phase at 2.5 uM after 24 hrs by propidium iodide staining-based flow cytometric analysis (reference value: 18.2 to 23.1%); assay type: functional
MDA-MB-231 [17] = assay: Induction of apoptosis in human MDA-MB-231 cells assessed as early apoptotic cells at 2.5 uM after 24 hrs by annexin V-propidium iodide/Alexa Fluor 488 staining-based flow cytometric analysis (reference value: 4.05 to 4.68%); assay type: functional
Mus musculus = assay: Toxicity in Balb/c mouse allografted with mouse 4T1 cells assessed as reduction in body weight at 10 mg/kg, po administered every alternative day for 5 weeks measured twice a week during compound dosing; assay type: organism-based; design: dose 10 mg/kg, route oral; details: in vivo, 840 h
How it was run: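 Female Balb/c mice, 8 weeks old, given 7 × 10⁵ 4T1 cells into the second right mammary fat pad, plus a booster of about 5 × 10⁵ cells after 4 days. One week later, 10 mg/kg by oral gavage on alternate days for 5 weeks, n = 6. Vehicle-dosed controls. Body weight and tumour size measured twice weekly.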

MDA-MB-231 [18] = assay: Induction of apoptosis in human MDA-MB-231 cells assessed as early apoptotic cells at 10 uM after 24 hrs by annexin V-propidium iodide/Alexa Fluor 488 staining-based flow cytometric analysis (reference value: 4.05 to 4.68%); assay type: functional
MDA-MB-231 [19] = assay: Cell cycle arrest in human MDA-MB-231 cells assessed as accumulation at G2/M phase at 7.5 uM after 24 hrs by propidium iodide staining-based flow cytometric analysis (reference value: 18.2 to 23.1%); assay type: functional
MDA-MB-231 [20] = assay: Induction of apoptosis in human MDA-MB-231 cells assessed as early apoptotic cells at 7.5 uM after 24 hrs by annexin V-propidium iodide/Alexa Fluor 488 staining-based flow cytometric analysis (reference value: 4.05 to 4.68%); assay type: functional
MDA-MB-231 [21] = assay: Induction of apoptosis in human MDA-MB-231 cells assessed as late apoptotic cells at 5 uM after 24 hrs by annexin V-propidium iodide/Alexa Fluor 488 staining-based flow cytometric analysis (reference value: 2.08 to 3.78%); assay type: functional; how it was run: as §1
MDA-MB-468 = assay: Cytotoxicity against human MDA-MB-468 cells assessed as growth inhibition after 24 to 72 hrs by MTT assay; assay type: functional, cell-based; how it was run: as §2

Compound | Activity (MDA-MB-231 [1]) | Activity (MDA-MB-231 [2]) | Activity (MDA-MB-231 [3]) | Activity (MDA-MB-231 [4]) | Activity (MDA-MB-231 [5]) | Activity (MDA-MB-231 [6]) | Activity (MDA-MB-231 [7]) | Activity (MDA-MB-231 [8]) | Activity (MDA-MB-231 [9]) | Activity (MDA-MB-231 [10]) | IC50 (MDA-MB-231 [11]) | Activity (MDA-MB-231 [12]) | Activity (MDA-MB-231 [13]) | IC50 (MCF7) | Activity (MDA-MB-231 [14]) | Activity (MDA-MB-231 [15]) | Activity (MDA-MB-231 [16]) | Activity (MDA-MB-231 [17]) | Activity (Mus musculus) | Activity (MDA-MB-231 [18]) | further results
COC(=O)c1cc2c3ccccc3[nH]c2c2cn(-c3ccc(C(F)(F)F)cc3)c[n+]12.[Cl-] | 2.87% | 9.02% | 45.3% | 5.23% | 26.7% | 34.1% | 14.31% | Dose-dependent effect | Dose-dependent effect | 27.6% | 7.98 µM | 35.5% | 19% | 14.2 µM | Active | Dose-dependent effect | 22.8% | 4.4% | Non-toxic | 14.3% | inhibition in vivo at 10 mg/kg (4T1; 4T1, 840 h, read-out: TGI): 20%; Activity (MDA-MB-231 [19]): 38.2%; Activity (MDA-MB-231 [20]): 9.28%; Activity (MDA-MB-231 [21]): 2.31%; IC50 (MDA-MB-468): 11.1 µM
COC(=O)c1cc2c3ccccc3[nH]c2c2cn(-c3ccc(F)cc3Cl)c[n+]12.[Cl-] | 1.16% | 7.04% | 46.6% | 4.72% | 29.8% | 31.1% | 11.92% | Dose-dependent effect | Dose-dependent effect | 28.22% | 4.49 µM | 33.9% | 21.8% | 6.8 µM | Active | Dose-dependent effect | 23.4% | 2.21% | Non-toxic | 14.4% | TGI (4T1): inactive; Activity (MDA-MB-231 [19]): 40.6%; Activity (MDA-MB-231 [20]): 12.14%; Activity (MDA-MB-231 [21]): 3.26%; IC50 (MDA-MB-468): 5.94 µM
